V-ATPase pHluor: regulators of yeast V-ATPase proton transport. S. cerevisiae, pHLuorin cytosolic pH fluorescence. response, % at 10 µM. 350,000 tested, 0.37% active. AID 504577; in the data active means response mostly above about 7.3%, no sharp cut-off; inactive means mostly below about 5.4%; further: actives read high
Tb MetRS inh: Trypanosoma brucei MetRS inhibition. purified T. brucei MetRS, ATP depletion, Kinase-Glo luminescence. AID 624268. inhibition, % at 11.9 µM. 360,000 tested, 0.4% active;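 active means inhibition above a per-plate cutoff of the control wells' mean inhibition plus 3 SD, cut at about 5.5% in these data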
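Material: T. brucei methionyl-tRNA synthetase, purified; reagent: substrates ATP, L-methionine and bulk Escherichia coli tRNA; dosing: 11.9 µM single point; timing: 15 min plus 2 h at 25 °C; detection: luminescence of leftover ATP; evaluation: % inhibition; control set: DMSO-only wells as low control; replicates: singlicate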
UPR CHOP act: activators of apoptotic arm of unfolded protein response (CHOP); CHO-CHOP luciferase reporter, UPR activation, luminescence; percent of tunicamycin response over DMSO baseline; activation, % at 10 µM; 330,000 tested, 0.34% active;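 active means at 10 µM dose, activation of 40% or more, normalized to positive control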
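Dosing – one dose, 10 µM in 0.5% DMSO · System – CHO-CHOP cells, stable luciferase reporter of PERK-eIF2a-CHOP signalling · Input – 500 cells/well · Control set – tunicamycin 10 µg/mL final as positive, DMSO-only wells as negative · Timing – 6 h compound treatment, 37 °C · Measure – % activation vs tunicamycin · Technique – luminescence read with Steady-Glo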
CHOP inh: inhibitors of CHOP induction in ER stress response; CHO-K1 CHOP-promoter luciferase, tunicamycin-induced, 15-18 h; inhibition, % at 10 µM; 220,000 tested, 3.8% active; AID 2732;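 active means compounds that reduced the stress-induced luciferase reporter signal by more than about 70% of percent inhibition, limit read from the data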
XBP1 UPR activ: activators of adaptive arm of unfolded protein response (XBP1). CHO-XBP1 luciferase reporter, IRE1-XBP1 UPR activation, luminescence; percent of tunicamycin response, DMSO as zero. activation, % at 20 µM. 330,000 tested, 0.33% active. AID 463104;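 active means versus positive control, 20 µM dose yields 30% or more activation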
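Material: CHO-XBP1 cells stably carrying IRE1-XBP1-driven luciferase reporter | Medium: F12 with 10% serum | Compound dosing: 20 µM single concentration, DMSO 1% | Incubation: Overnight seeding at 37 °C, 6 h compound treatment at 37 °C | Detection: Steady-Glo luminescence read | Read-out basis: % activation of reporter signal versus tunicamycin and DMSO controls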
Large screens that a line does not name were inactive. This excerpt belongs to a sample that is enriched for hits.

COc1cc(OC)c(NC(=O)c2ccccc2F)cc1Cl	none
O=C(NCC1COc2ccccc2O1)c1ccc(Cl)c(S(=O)(=O)N2CCCC2)c1 (stereo not drawn)	none (no result: CHOP inh)
CCC(C)c1ccccc1NC(=O)CN1CCN(C/C=C/c2ccccc2)CC1 (stereo not drawn)	CHOP inh 75.0
CCOC(=O)c1ccccc1NC(=O)c1ccc(F)cc1	none
CN(CC(=O)Nc1ccc(F)c(F)c1F)c1cnccn1	CHOP inh 74.3 (no result: V-ATPase pHluor, Tb MetRS inh)
O=C(CNC(=O)c1ccc(Br)o1)NCc1ccc(F)cc1	none (no result: CHOP inh)
N#Cc1ccc(-c2ccccc2)nc1SCC(=O)c1cccc(Cl)c1	none
N#Cc1cccc(S(=O)(=O)NCC(=O)NCc2ccc3c(c2)OCO3)c1	none (no result: CHOP inh)
O=C1CCC(c2ccc3c(c2)CCC3)=NN1	none (no result: CHOP inh)
CC(=O)Nc1cccc(C(=O)N2CCN(S(=O)(=O)c3ccc(C4CCCCC4)cc3)CC2)c1	none (no result: UPR CHOP act, CHOP inh, XBP1 UPR activ)
CC(C)(C)NC(=O)NC(=O)CSc1n[nH]c(-c2ccccc2Br)n1	none
O=C(COc1cccc(NC(=O)c2ccccc2)c1)c1ccc(F)cc1	none
CN(C)c1ccc(N2C(=NC(=O)COc3ccccc3)SC3CS(=O)(=O)CC32)cc1 (stereo not drawn)	none (no result: CHOP inh)
Nc1c(-c2ccc(Cl)cc2)cnn1-c1cccc([N+](=O)[O-])c1	CHOP inh 78.1
O=c1cc(N2CCCCC2)c(-c2ccccc2)nn1Cc1ccc(F)cc1	CHOP inh 81.5
COc1cc(/C=N/NC(=O)CN2CCOCC2)ccc1OCc1ccccc1	none
COc1ccccc1N(C)S(=O)(=O)c1ccc(C(=O)N(C)Cc2cccc(F)c2)cc1	none (no result: UPR CHOP act, CHOP inh, XBP1 UPR activ)
Cc1nn(-c2ccccc2)c2sc(C(=O)NNC(=O)COc3cccc4ccccc34)cc12	CHOP inh 92.3
CCOc1ccc(NC(=O)[C@@H](NC(=O)c2ccccc2Br)C(C)C)cc1	none
CCOC(=O)c1sc(N(Cc2ccccc2)C(=O)COC(=O)c2ccccc2O)nc1C	none
O=c1cc(N2CCCCC2)c(-c2ccccc2)nn1Cc1ccc(Cl)cc1	CHOP inh 70.8
Cc1cccc(C(=O)NCC(=O)OCC(=O)c2cc(C)n(CC3CCCO3)c2C)c1 (stereo not drawn)	none
O=C(Nc1ncccc1Cl)C(Sc1ccccc1)c1ccccc1 (stereo not drawn)	CHOP inh 75.4
Brc1cc(Br)c2nc(-c3cccs3)ccc2c1	none
CC1/C(=C\c2ccc(Cl)cc2)C(=O)C2CC1C2(C)C (stereo not drawn)	CHOP inh 76.1
CN(C(=O)Nc1ccccc1)C1CCS(=O)(=O)C1 (stereo not drawn)	none
O=C(CCSc1ccccc1)Nc1ccc(OCc2ccccc2)cc1	CHOP inh 75
O=C1NC(=Nc2ccccc2)/C(=C/c2ccco2)S1	none
Cc1ccsc1C(=O)NCc1ccc(F)cc1	none (no result: CHOP inh)
CC(C)Oc1ccc(CNC(=O)CCCN2C(=O)C(c3ccccc3)Oc3cccnc32)cc1 (stereo not drawn)	none (no result: CHOP inh)
O=C(Nc1ccnn1C1CCN(Cc2ccc(CO)o2)CC1)c1cccc(F)c1	none (no result: V-ATPase pHluor, UPR CHOP act, CHOP inh, XBP1 UPR activ)
Cc1onc(-c2ccccc2)c1C(=O)c1c[nH]c(C(=O)NCc2ccccn2)c1	none
CCOc1ccc(S(=O)(=O)N(C(=O)c2ccco2)c2cc3sc(=O)oc3c3ccccc23)cc1	none
Cc1ccc(C2=NNC(=O)C(c3ccc(Cl)cc3)C2)cc1 (stereo not drawn)	CHOP inh 96
CCCCCCOc1ccc(NC(=O)CC2C(=O)N(CC)C(=S)N2Cc2ccco2)cc1 (stereo not drawn)	CHOP inh 91.2
O=C(Nc1cccc(Br)c1)c1ccc(CSc2ccccc2)cc1	none
COc1ccc(S(=O)(=O)N(C(=O)c2ccco2)c2cc3sc(=O)oc3c3ccccc23)cc1	CHOP inh 85
Cc1cccc(NC(=O)CSc2nc3ccccc3c3nc(CCc4c(C)n[nH]c4C)nn23)c1	none
Cc1cc(C(=O)CSc2nnc(-c3ccc(F)cc3)o2)c(C)n1CC1CCCO1 (stereo not drawn)	CHOP inh 93
Oc1c(C=Nc2ccccc2)sc(=S)n1Cc1ccccc1	CHOP inh 80.3
COc1ccccc1-c1cnc(C(O)c2ccc(Cl)cc2C)[nH]1 (stereo not drawn)	none (no result: V-ATPase pHluor, UPR CHOP act, CHOP inh, XBP1 UPR activ)
O=[N+]([O-])c1nn(-c2ccc3c(c2)OCCO3)n(O)c1=Nc1ccccc1	CHOP inh 88
CN(C)CCN1C(=O)C(=O)/C(=C(/O)c2ccc(S(=O)(=O)N3CCOCC3)cc2)C1c1ccc(F)cc1 (stereo not drawn)	none (no result: CHOP inh)
COC(=O)c1ccc(C(=O)OC)c(NC(=O)Cc2cccs2)c1	none (no result: UPR CHOP act, CHOP inh, XBP1 UPR activ)
O=C(CC1Sc2ccccc2NC1=O)c1ccc(Br)cc1 (stereo not drawn)	CHOP inh 72
CCOC(=O)c1ccccc1NC(=O)c1cccc(F)c1	CHOP inh 74.2
O=C(CCCOc1ccccc1)Nc1ccc(Cl)cn1	CHOP inh 72.2
CC(=O)CC1c2cc(F)ccc2C=C(c2ccsc2)N1c1ccc(-c2cccnc2)cc1 (stereo not drawn)	none (no result: V-ATPase pHluor, UPR CHOP act, CHOP inh, XBP1 UPR activ)
CC1CN(c2sc(S(C)(=O)=O)nc2S(=O)(=O)c2ccc(Cl)cc2)CC(C)O1 (stereo not drawn)	V-ATPase pHluor 13.2 (no result: CHOP inh)
O=C1NC[C@@H](CCCCN2C[C@H](Cc3ccc(O)cc3)N(CC3CCCCC3)C(=O)C2=O)N(CC2CCCCC2)C1=O	none (no result: V-ATPase pHluor, UPR CHOP act, CHOP inh, XBP1 UPR activ)
Cc1cccc(/N=C/c2c(O)ccc3oc4c(c23)CCCC4)n1	none
CC(C)c1nc(SCC(=O)c2ccc(F)cc2)c2ccccc2n1	CHOP inh 83.7
Cc1ccc2cc(C)c(N3CCN(c4ccccn4)CC3)nc2c1	CHOP inh 74
COc1ccc(OC)c(NC(=O)CSc2ncnc3c2cnn3-c2ccccc2Cl)c1	CHOP inh 80
CCNC(=S)N(Cc1ccc2c(c1)OCO2)C1CC(=O)N(c2ccc(F)cc2)C1=O (stereo not drawn)	CHOP inh 73
c1coc(-c2nc3c4c5c(sc4ncn3n2)CCCC5)c1	CHOP inh 78.9
C=CCn1c(=O)c2c3c(sc2n2c(Nc4ccc(C(=O)OCC)cc4)nnc12)CCCC3	CHOP inh 87.6
COc1ccc(CN(C(=S)Nc2ccccc2)C2CC(=O)N(c3ccc(Cl)cc3)C2=O)cc1 (stereo not drawn)	CHOP inh 72
CC(C)CCn1c(=O)c2ccccc2c2ccccc2c1=O	CHOP inh 77.5
COc1ccccc1NC(=S)NCc1ccccc1Cl	none (no result: CHOP inh)
CC1=C(C(=O)N(C(C)C)C(C)C)CC(CC(=O)NCc2ccco2)C(=O)N1Cc1ccccc1 (stereo not drawn)	none (no result: V-ATPase pHluor, UPR CHOP act, CHOP inh, XBP1 UPR activ)
CC1Cc2ccccc2N1C(=O)CNc1ccccc1N1CCCCC1 (stereo not drawn)	CHOP inh 74
